Laboratory results from ChEMBL document CHEMBL1143576, “Discovery of 2-arylthiazolidine-4-carboxylic acid amides as a new class of cytotoxic agents for prostate cancer” (J Med Chem, 2005).

What was measured:
[1] = test system: RH7777; experiment: Antiproliferative effect against RH7777 cell line using sulforhodamine B(SRB) assay; type: functional, cell-based; settings: Rattus norvegicus
Summary of the method: (§1)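 Cells seeded at 1000 to 5000 per well, depending on growth rate, and exposed to a range of concentrations for 96 h, in three to five replicates. Stocks were 5 to 20 mM in DMSO, diluted into complete medium. Endpoint cell number was measured by SRB: 10% trichloroacetic acid fixation, 0.4% SRB stain, absorbance at 540 nm.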

[2] = test system: PPC-1; experiment: Antiproliferative activity against prostate cancer PPC-1 cell line using sulforhodamine B(SRB) assay; type: functional, cell-based; settings: Homo sapiens; summary of the method: as §1
[3] = test system: TSU; experiment: Antiproliferative activity against prostate cancer TSU-Pr1 cell line using sulforhodamine B(SRB) assay; type: functional, cell-based; settings: Homo sapiens; summary of the method: as §1
[4] = test system: DU-145; experiment: Antiproliferative activity against prostate cancer DU-145 cell line using sulforhodamine B(SRB) assay; type: functional, cell-based; settings: Homo sapiens; summary of the method: as §1
[5] = test system: PC-3; experiment: Antiproliferative activity against prostate cancer PC-3 cell line using sulforhodamine B(SRB) assay; type: functional, cell-based, Homo sapiens; summary of the method: as §1
[6] = test system: LNCaP; experiment: Antiproliferative activity against prostate cancer LNCaP Cell line using sulforhodamine B(SRB) assay; type: functional, cell-based; settings: Homo sapiens, Prostate gland; summary of the method: as §1
[7] = test system: LNCaP; experiment: Induction of apoptosis in human LNCaP Cell line at 2 uM concentration after 72 hr; type: functional
Summary of the method: (§2)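 Cells were exposed to compound for 72 h. Cytoplasmic DNA-histone complexes (mono- and oligonucleosomes) were quantified by sandwich ELISA using monoclonal antibodies against DNA and histones. The enrichment factor is the OD405 ratio of treated to untreated cells.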

[8] = test system: RH7777 (Rattus norvegicus); experiment: Induction of apoptosis in rat RH7777 cell line at 2 uM concentration after 72 hr
[9] = test system: PC-3; experiment: Induction of apoptosis in human PC-3 cell line at 10 uM concentration after 72 hr; type: functional; summary of the method: as §2
[10] = test system: PC-3; experiment: Induction of apoptosis in human PC-3 cell line at 5 uM concentration after 72 hr; type: functional; summary of the method: as §2
[11] = test system: RH7777; experiment: Induction of apoptosis in rat RH7777 cell line at 5 uM concentration after 72 hr
[12] = test system: LNCaP; experiment: Induction of apoptosis in human LNCaP Cell line at 5 uM concentration after 72 hr; type: functional; summary of the method: as §2
[13] = test system: RH7777; experiment: Induction of apoptosis in rat RH7777 cell line at 10 uM concentration after 72 hr
[14] = test system: PC-3; experiment: Induction of apoptosis in human PC-3 cell line at 2 uM concentration after 72 hr; type: functional; summary of the method: as §2
[15] = test system: LNCaP; experiment: Induction of apoptosis in human LNCaP Cell line at 10 uM concentration after 72 hr; type: functional; summary of the method: as §2
[16] = test system: RH7777 (Rattus norvegicus); experiment: Antiproliferative effect against RH7777 cell line using sulforhodamine B(SRB) assay; No activity
[17] = test system: PC-3; experiment: Induction of apoptosis in human PC-3 cell line at 20 uM concentration after 72 hr; type: functional; summary of the method: as §2
[18] = test system: LNCaP; experiment: Induction of apoptosis in human LNCaP Cell line 20 at uM concentration after 72 hr; type: functional; summary of the method: as §2
[19] = test system: LNCaP; experiment: Induction of apoptosis in human LNCaP Cell line 10at uM concentration after 72 hr; type: functional; summary of the method: as §2
[20] = Homo sapiens, PC-3, read-out: IC50

SMILES	IC50 [1] [µM]	IC50 [2] [µM]	IC50 [3] [µM]	IC50 [4] [µM]	IC50 [5, 20] [µM]	IC50 [6] [µM]	also measured
CCCCCCCCCCCCCCCCCCNC(=O)[C@H]1CSC(c2ccc(F)cc2)N1 (some centres undefined)	17.4	2.1	5.4	5.7	6.8	1.9	
CCCCCCCCCCCCCCCCCCNC(=O)[C@H]1CSC(c2ccccc2)N1C(C)=O (some centres undefined)	> 20	12.6	> 20	~20	~20	16.1	
CCCCCCCCCCCCCCCCCCNC(=O)[C@H]1CSC(Cc2ccccc2)N1 (some centres undefined)	> 20	4	11.2	15.3	16.4	4.4	
CCCCCCCCCCCCCCCCCCNC(=O)[C@H]1CSC(c2ccc(OC)c(OC)c2)N1 (some centres undefined)	10.3	0.58	2.4	4.5	5.2	0.85	
CCCCCCCCCCCCCCCCCCNC(=O)[C@H]1CSC(c2cc(OC)c(OC)c(OC)c2)N1 (some centres undefined)	11.4	0.48	2.4	3.9	4	0.82	
CCCCCCCCCCCCCCCCCCNC(=O)[C@H]1CSC(CCCCCCCCCCCC)N1 (some centres undefined)	~20	13	10.7	8.9	15	11.9	
CCCCCCCCCCCCCCCCCCNC(=O)[C@H]1CSC(c2ccc(-c3ccccc3)cc2)N1 (some centres undefined)	> 20	> 20	> 20	> 20	> 20	> 20	
CCCCCCCCCCCCCCCCCCNC(=O)[C@H]1CSC(c2ccc(C#N)cc2)N1 (some centres undefined)	> 20	5	> 20	> 20	> 20	5.9	
CCCCCCCCCCCCCCCCCCNC(=O)[C@H]1CSC(c2c(Cl)cccc2Cl)N1 (some centres undefined)	> 20	17.1	20	> 20	> 20	13.1	
CCCCCCCCCCCCCCNC(=O)[C@H]1CSC(c2ccccc2)N1.Cl (some centres undefined)	3.4	1.3	2	2.4	3	1.4	Apoptosis [7]: 14.1; Apoptosis [8]: 2.6; Apoptosis [9]: 54; Apoptosis [10]: 18.7; Apoptosis [11]: 3.2; Apoptosis [12]: 75.4; Apoptosis [13]: 2.5; Apoptosis [14]: 1.8; Apoptosis [15]: 80.7
CC(=O)O[C@H]1C(=O)[C@@]2(C)[C@H]([C@H](OC(=O)c3ccccc3)[C@]3(O)C[C@H](OC(=O)[C@H](O)[C@@H](NC(=O)c4ccccc4)c4ccccc4)C(C)=C1C3(C)C)[C@]1(OC(C)=O)CO[C@@H]1C[C@@H]2O [PACLITAXEL]		0.0034	0.0021	0.0027	0.0034	0.002	
CCCCCCCCCCCCCCCCCCNC(=O)[C@H]1CSC(c2ccc(N(C)C)cc2)N1 (some centres undefined)	> 20	1.1	3	5.3	6	1.6	
CCCCCCCCCCCCCCCCCCNC(=O)[C@H]1CSC(c2ccc([N+](=O)[O-])cc2)N1 (some centres undefined)	~20	15.3	15.9	15.3	~20	8.4	
CCCCCCCCCCCCCCCCCCNC(=O)c1csc(-c2ccccc2)n1	> 20	> 20	> 20	> 20	> 20	> 20	
CCCCCCCCCCCCCCCCCCNC(=O)[C@H]1CSC(c2cccc(O)c2)N1 (some centres undefined)	31	1.2	4	5.7	6.7	1.7	
CCCCCCCCCCCCCCCCCCCNC(=O)[C@H]1CSC(c2ccccc2)N1.Cl (some centres undefined)		16.8	> 20	> 20		13.6	IC50 [16]: No activity; IC50 ([5]; pc-3): No activity
CCCCCCCCCCCCCCCCCCNC(=O)[C@H]1CSC(c2ccc(Br)cc2)N1 (some centres undefined)	> 20	3.7	18.3	13.8	17.3	5.1	
CCCCCCCNC(=O)[C@H]1CSC(c2ccccc2)N1 (some centres undefined)	52.2	34.7	28	44.9	38.5	12.4	
CCCCCCCCCCCCCCCCCCNC(=O)[C@H]1CSC(c2ccc(C)cc2)N1 (some centres undefined)	> 20	1.9	8	10.5	12.8	1.9	
CCCCCCCCCCCCCCCCCCNC(=O)[C@H]1CSC(c2ccc(F)c(Br)c2)N1 (some centres undefined)	20	4.7	14	11.3	13.5	3	
CCCCCCCCCCCCCCCCCCNC(=O)[C@H]1CSC(C2CCCCC2)N1 (some centres undefined)	> 20	9.3	> 20	> 20	> 20	12.8	
CCCCCCCCCCCCCCCCCCNC(=O)[C@H]1CSC(c2ccccc2)N1S(C)(=O)=O (some centres undefined)	> 20	> 20	> 20	> 20	> 20	> 20	
CCCCCCCCCCCCCCCCCCNC(=O)[C@H]1CSC(c2c[nH]c3ccccc23)N1 (some centres undefined)	> 20	1.3	4.4	8.9	11.5	2.1	
CCCCCCCCCCCCCCCCCCNC(=O)[C@H]1CSC(c2ccccc2)N1.Cl (some centres undefined)	25.6	2	5	5.4	7.8	2.1	Apoptosis [7]: 4.5; Apoptosis [9]: 3.4; Apoptosis [10]: 2.3; Apoptosis [12]: 45.2; Apoptosis [17]: 12.7; Apoptosis [14]: 1.4; Apoptosis [18]: 26.1; Apoptosis [19]: 37.1
CCCCCCCCCCCCCCCCCCNC(=O)[C@H]1CSC(c2cc(F)cc(F)c2)N1 (some centres undefined)	> 20	10.6	> 20	> 20	> 20	11.2	
CCCCCCCCCCCCCCCCCCNC(=O)[C@H]1CSC(c2ccoc2)N1 (some centres undefined)	10.4	1.1	4.2	6.6	8.1	1.7	
CCCCCCCCCCCCCCCCCCNC(=O)[C@H]1CSC(c2ccc(NC(C)=O)cc2)N1 (some centres undefined)	21.1	0.55	0.94	3.1	5.6	1.3	
CCCCCCCCCCCCCCCCCCNC(=O)[C@H]1CSC(c2cccnc2)N1 (some centres undefined)	10.5	2.9	7.8	7.5	9.2	3.6	
CCCCCCCCCCCCCCCCCCNC(=O)[C@H]1CSC(c2ccc(OC)cc2)N1 (some centres undefined)	> 20	1.5		8.7	~20	2.1	
